The target in experiment [1] is T1, Retinol-binding protein 4 (Homo sapiens, UniProt P02753). Briefly: Binding affinity to His-tagged recombinant human sRBP expressed in Pichia pastoris assessed as apparent dissociation constant after 5 mins by fluorescence spectrophotometric analysis. The following applies: read-out: Kd(app).
Experiment [2] has as its target T1, Retinol-binding protein 4. Briefly: Antagonist activity at His-tagged recombinant human sRBP […] assessed as disruption of ROH-sRBP-TTR protein interaction after 2 hr by TR-FRET assay. Format: functional. The essentials: (§1)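 Apo His-sRBP (P. pastoris-expressed), 5 nM, with 100 nM biotinylated native TTR, 100 nM streptavidin-APC and 1 nM europium anti-His antibody. Inhibitor held at 10 μM while ROH was titrated, in 20 mM Tris-HCl pH 7.4, 150 mM NaCl, 1 mM EDTA, 0.01% BSA, 0.02% Tween 20.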

Experiment [3] addresses T1, Retinol-binding protein 4. Put plainly: Binding affinity to immobilized His-tagged recombinant human sRBP assessed as inhibition of sRBP and detergent treated HEK293 membrane interaction at 10 uM after 1 hr by surface plasmon resonance assay.
Experiment [4] addresses T1, Retinol-binding protein 4. Put plainly: Antagonist activity at His-tagged recombinant human sRBP expressed in Escherichia coli BL21(DE3) assessed as disruption of sRBP-TTR protein interaction after 2 hr by surface plasmon resonance assay. Format: functional. The essentials:
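SPR run at 25 °C on a Ni-NTA chip in HBS with 50 μM EDTA at 10 μL/min. Nickel activation, 5 min capture of 200 nM His-sRBP, 1 min compound pulse, then 5 min injection of 1 μM native untagged TTR preincubated with compound at 10 μM. Reference-surface corrected; regenerated with 0.3 mM EDTA; repeated three to five times.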

In experiment [5] the target is T1, Retinol-binding protein 4. Briefly: Antagonist activity at His-tagged recombinant human sRBP […] assessed as disruption of ROH-sRBP-TTR protein interaction after 2 hr by TR-FRET assay relative to control. It counts as functional. The essentials:
as §1

Experiment [6] addresses T1, Retinol-binding protein 4. Briefly: Binding affinity to His-tagged recombinant human sRBP expressed in Escherichia coli BL21(DE3) assessed as disruption of sRBP-TTR protein interaction after 1 hr by SDS-PAGE and silver staining method. The essentials: (§2)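 Compound was 100 μM, or 1, 10, 20, 50 and 100 μM for dose–response. Control was 10 μM ROH with no compound. Released free sRBP in the flow-through was analysed by SDS-PAGE; each run done at least three times.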

The target in experiment [7] is T1, Retinol-binding protein 4. Put plainly: Binding affinity to His-tagged recombinant human sRBP expressed in Escherichia coli BL21(DE3) assessed as disruption of sRBP-TTR protein interaction at 100 uM after 1 hr by SDS-PAGE and silver staining method relative to 10 uM ROH. The essentials: as §2

The source made the active and inactive calls. The rule behind the calls is not given here.

Regarding `COC(=O)COc1ccc(NC(=O)/C=C(C)/C=C/C=C(C)/C=C/C2=C(C)CCCC2(C)C)cc1`, in experiment [1], the Kd turned out to be 131 nM. The EC50 in experiment [2] came out at 1260 nM. Moreover, the result in experiment [3] and in experiment [6] was Active. Also, in experiment [4], the result was inactive. For the same compound, the Ratio EC50 in experiment [5] was 15.
With `CC1=C(/C=C/C(C)=C/C=C/C(C)=C/C(=O)Nc2ccc(O)cc2)C(C)(C)CCC1`, the outcome in experiment [3] was inactive. Besides, the result in experiment [4] was Active. Besides, the fold change (FC) in experiment [7] came out at 3.
